Experiment: Toxicity liver stage against HepG2, at 10uM
Assay type: cell-based
Design: test concentration 10 uM, cell line HepG2-A16-CD81EGFP
Settings: human, HepG2-A16-CD81EGFP cells; read-out: INHIBITION
How it was run: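 Uninfected HepG2-A16-CD81EGFP cells, 3 × 10^3 per well, 1536-well, plated on prespotted compound at 10 μM final, parasite-free screening media added to match infected plates; puromycin 10 μM positive, DMSO 0.5% negative; run in parallel with 48 h PbLuc assay at 37 °C, 5% CO2; viability by CellTiter-Glo luminescence, normalized to controls.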

Compound | cytotoxicity at 10 µM
Cc1nn(C)c2c(N(C)Cc3ccco3)nc(C3CC3)nc12 | 1.58%
CC(CC#N)N(C)Cc1ccccc1F (configuration not stated) | 10.4%
O=C(CN1CC(c2nc(-c3ccco3)no2)C1)NCc1ccc(F)cc1 | -5.07%
O=C(CCC(F)(F)F)N1CCCC(c2ncc[nH]2)C1 (configuration not stated) | 2.14%
COCCCNc1c(-c2ccccc2)c(=O)c1=O | 0.409%
CC(NCCCN1CCCC1=O)c1ccc(F)cc1N(C)C (configuration not stated) | -2.78%
COCC(=O)N1CCC2(CC1)CN(CC1CC1)c1ccc(F)cc12 | -103%
COCC(=O)NCC[C@H]1CC(C)(C)Oc2ccccc21 | 3.3%
Cc1ccc(NC(=O)NC(C)c2nc[nH]n2)cc1 (configuration not stated) | -0.665%
Cc1nnc(C(C)N(C)Cc2c(C)nn(-c3ccccc3)c2C)o1 (configuration not stated) | -4.73%
CSc1ncccc1C(=O)NCCC(O)c1cccs1 (configuration not stated) | -4.68%
O=C(N[C@@H]1CCNC[C@H]1O)c1ccc(F)c(Cl)c1 | -11.1%
CC(C)(C)OC(=O)N1CCC(NC2CCS(=O)(=O)C2)CC1 (configuration not stated) | -6.72%
O=C(c1ccc[nH]1)N1CCCC1c1nc(-c2ccccc2)n[nH]1 (configuration not stated) | 2.57%
O=C(CC1=CCCCC1)NCCc1csc(N2CCCC2)n1 | -7.63%
CC(O)CNc1nc(-c2cccnc2)nc2c1CCC2 (configuration not stated) | 9.8%
Cc1cnc(NCc2ccc(S(=O)(=O)N(C)C(C)C)cc2)nc1C | 10.2%
CC(C)n1cc(C(=O)NC2CCS(=O)(=O)C2)c2ccccc2c1=O (configuration not stated) | 1.85%
Cc1nc(C(=O)N2CCN(S(C)(=O)=O)CC2)c(-c2cccc(F)c2)s1 | 1.37%

Compound | cytotoxicity at 10 µM
Cc1nnc(CCNC2CCN(c3ncnc4c(C)csc34)CC2)s1 | 20.7%
COc1ccc(C(=O)N2CCN3C(=O)CNC(=O)[C@@H]3C2)cc1 | -7.1%
Fc1cccc2c1CCC2NCc1ccc(N2CCOCC2)cc1 (configuration not stated) | -14.7%
CC(=O)c1ccc(CN2CC(Oc3ccccc3C)C2)cc1 | -4.73%
COCCC(=O)N1CC2(CCN(Cc3ccccc3Cl)CC2)C1 | -73.1%
COc1ccc(C(=O)NCc2ccon2)cc1F | 0.824%
CCN1CC2(CCCCN2C(=O)C2CCCCC2)CC1=O (configuration not stated) | 18.3%
COC(C)c1cccc(NCc2cccs2)c1 (configuration not stated) | -8.94%
O=C(NCC1(O)CCOC1)NCC1(c2ccccc2Cl)CCC1 (configuration not stated) | -50.8%
CC(=O)N[C@@H]1CN(Cc2nc3ccccc3[nH]2)C[C@H]1c1ccc(C)o1 | 2.75%
COCCc1noc(CNC2CCc3nc(C(C)C)nn3C2)n1 (configuration not stated) | 4.28%
CCS(=O)(=O)N1C[C@@H](c2ccccc2)[C@@]2(CCNC2=O)C1 | -108%
Fc1cccc(C2CCCCN2Cc2nc(-c3cnccn3)no2)c1 (configuration not stated) | -3.02%
CCOc1ccc(Oc2cc(CN)ccn2)cc1 | 0.102%
C=C(C)CN(CC)C(=O)CN(C)C1CCc2ccccc21 (configuration not stated) | -11.6%
O=C(C1=CCCCC1)N1CCO[C@H]2[C@H](Oc3ccccn3)CC[C@@H]21 | 5.08%
O=C1CO[C@H]2CN(Cc3ccccc3Br)C[C@@H]2N1 | 2.13%
Cc1cccnc1[C@H](C)Nc1nc(-c2cccnc2)nc2c1CNC2 | -8.52%
O=C(c1nc2c(s1)CCCN2CC1CC1)N1CCCC1 | 15.2%

Compound | cytotoxicity at 10 µM
CC(=O)N1CCC12CCN(Cc1ccco1)CC2 | 1.17%
Cc1csc(N(C)C(=O)C2CC(=O)N(c3ccccc3F)C2)n1 (configuration not stated) | 9.95%
COCCS(=O)(=O)Nc1ccc(-n2cncn2)c(F)c1 | -12.2%
O=C(O)c1nnn(Cc2cccc(C(F)(F)F)c2)c1-c1ccccn1 | 2.27%
COC(=O)CCN(C)C(=O)c1ccc(-c2cscn2)cc1 | -7.29%
CCOc1ncccc1C(=O)N(C)Cc1ncc(C)c(OC)c1C | 3.06%
COc1cc(-c2cc(N)ncn2)cc(OC)c1OC | -5.11%
COCCCN(Cc1ccncc1)C(=O)CSc1ccc(F)cc1 | 0.807%
Cc1cc(C)n(C2CN(CC(=O)N(C)Cc3ccco3)C2)n1 | -4.42%
CCc1n[nH]c(=O)c(C(=O)N2CCOC3(CCCC3)C2)c1CC | 13.3%
Cc1nn(C)cc1CN(C)c1nccc(-c2cn(C)nc2C)n1 | 20.2%
COc1ccc(SCC2CNc3nc4ccccc4c(=O)n32)cc1 (configuration not stated) | 7.69%
CCCOc1ccc(CNc2cncc(-n3cccn3)n2)cc1 | 11.7%
Cc1cc(CN2CCCC(C)(CO)C2)ccc1F (configuration not stated) | -20.4%
CCNS(=O)(=O)C1CCN(C(=O)c2ccc(CC)o2)C1 (configuration not stated) | 5.45%
CCS(=O)(=O)c1ccc2c(c1)N1CCS(=O)(=O)N=C1O2 | 10.3%
Cc1ccc(CN2CCCC3(CCCC(=O)N3C)C2)s1 (configuration not stated) | -110%
COC1COC2(CCN(C(=O)c3ccc4ccccc4c3)CC2)C1 (configuration not stated) | -98.4%
O=C1CO[C@@H]2CN(Cc3cccs3)C[C@H]2N1Cc1cccnc1 | -77.6%

Reference: ChEMBL document CHEMBL4513216, “Probing the Open Global Health Chemical Diversity Library for Multistage-Active Starting Points for Next-Generation Antimalarials” (ACS Infect Dis, 2020)
